Measured values as given in ChEMBL document CHEMBL4665761, “Optimizing the Benefit/Risk of Acetyl-CoA Carboxylase Inhibitors through Liver Targeting” (J Med Chem, 2020).

How the values were obtained:
OATP2B1 = OATP2B1 (Homo sapiens, UniProt O94956); assay: Substrate activity at human OATP2B1 stably expressed in HEK293 cells assessed as ratio of total to passive cellular uptake at 1 uM incubated for 0.5 to 4 mins by LC/MS-MS analysis; assay type: cell-based; details: HEK293 cells stably expressing human OATP2B1, time 0.5-4 min
Sequence of OATP2B1 (O94956 whole entry): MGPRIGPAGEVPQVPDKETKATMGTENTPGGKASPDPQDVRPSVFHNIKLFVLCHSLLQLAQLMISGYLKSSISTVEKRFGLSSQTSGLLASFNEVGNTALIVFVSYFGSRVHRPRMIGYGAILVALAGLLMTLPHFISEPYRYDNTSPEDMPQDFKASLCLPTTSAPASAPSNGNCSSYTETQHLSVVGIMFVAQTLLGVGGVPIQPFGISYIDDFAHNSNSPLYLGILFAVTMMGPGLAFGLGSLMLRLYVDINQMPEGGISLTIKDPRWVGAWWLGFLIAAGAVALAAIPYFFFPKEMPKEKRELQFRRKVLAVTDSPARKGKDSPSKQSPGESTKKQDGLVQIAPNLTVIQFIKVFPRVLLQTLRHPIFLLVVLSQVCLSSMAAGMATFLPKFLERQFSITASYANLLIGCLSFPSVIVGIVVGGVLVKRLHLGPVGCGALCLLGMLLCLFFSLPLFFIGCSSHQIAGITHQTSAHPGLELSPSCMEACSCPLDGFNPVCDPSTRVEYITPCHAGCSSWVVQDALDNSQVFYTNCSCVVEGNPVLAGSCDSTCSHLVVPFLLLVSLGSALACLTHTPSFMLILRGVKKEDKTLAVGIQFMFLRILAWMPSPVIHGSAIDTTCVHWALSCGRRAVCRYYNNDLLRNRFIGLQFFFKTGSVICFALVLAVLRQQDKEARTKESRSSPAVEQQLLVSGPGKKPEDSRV
Procedure, shortened: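 HEK293 cells stably transfected with the transporter, plus wild-type cells, grown to confluence in DMEM with 10% heat-inactivated FBS and 5 µg/mL blasticidin. Washed with HBSS/20 mM HEPES, pH 7.4, then incubated with compound at 37 °C for 0.5–4.0 min. Cells washed ice-cold, lysed in MeOH for LC-MS/MS, uptake normalized to BCA protein. Ratio = transfected/wild-type uptake, averaged over time points.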

[1] = Toxicity in cynomolgus monkey assessed as reduction in platelet count at >= 30 mg/kg, po after 14 days; assay type: organism-based, Macaca fascicularis; details: in vivo
Rattus norvegicus [2] = assay: Effect on triglyceride accumulation in Sprague-Dawley rat high fat dietary model at 1 mg/kg, po assessed as reduction in triglyceride level after 42 days by XPT clinical analyzer; assay type: functional; parameters: scale not given: the % may be the effect or the level left; details: time 42 day
Procedure, shortened: (§1)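 High-fat-diet-fed Sprague-Dawley rats dosed orally for 42 days, with chow-fed and vehicle controls, n = 10 per group. Read-out is hepatic triglyceride, reported as mean ± SEM.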

[3] = Drug uptake in human hepatocytes assessed as passive diffusion clearance at 1 uM up to 15 mins in presence of rifamycin SV by LC-MS/MS analysis; assay type: ADME, cell-based, Hepatocyte; details: 0.25 h
OATP1B1 = target: T1, OATP1B1 (Homo sapiens, UniProt Q9Y6L6); assay: Substrate activity at human OATP1B1 stably expressed in HEK293 cells assessed as ratio of total to passive cellular uptake at 1 to 3 uM incubated for 0.5 to 4 mins by LC/MS-MS analysis; assay type: ADME, cell-based; details: HEK293 cells stably expressing human OATP1B1, dose 1-3 µM, time 0.5-4 min
T1 sequence (Q9Y6L6 whole entry): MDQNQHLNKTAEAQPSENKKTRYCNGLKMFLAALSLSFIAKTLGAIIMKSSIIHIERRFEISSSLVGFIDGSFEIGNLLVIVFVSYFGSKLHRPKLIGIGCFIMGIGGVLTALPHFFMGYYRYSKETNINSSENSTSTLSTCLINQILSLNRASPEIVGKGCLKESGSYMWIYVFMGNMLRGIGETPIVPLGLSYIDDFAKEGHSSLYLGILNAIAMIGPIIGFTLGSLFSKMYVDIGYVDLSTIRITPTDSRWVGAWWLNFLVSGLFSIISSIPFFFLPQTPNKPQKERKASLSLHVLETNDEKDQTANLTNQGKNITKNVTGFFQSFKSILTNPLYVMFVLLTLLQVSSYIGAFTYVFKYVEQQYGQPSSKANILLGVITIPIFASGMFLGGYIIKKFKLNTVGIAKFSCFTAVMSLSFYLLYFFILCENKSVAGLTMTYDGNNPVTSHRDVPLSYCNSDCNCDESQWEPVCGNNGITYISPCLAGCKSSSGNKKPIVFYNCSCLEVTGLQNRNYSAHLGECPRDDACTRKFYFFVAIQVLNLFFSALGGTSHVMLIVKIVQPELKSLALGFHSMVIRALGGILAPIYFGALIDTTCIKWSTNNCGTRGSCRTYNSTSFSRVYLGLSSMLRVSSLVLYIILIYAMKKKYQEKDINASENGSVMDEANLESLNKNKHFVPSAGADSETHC
Procedure, shortened: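 Stably transfected HEK293 cells and wild-type parental cells, cultured to confluency in DMEM with 10% heat-inactivated FBS and 5 µg/mL blasticidin. Uptake at 1–3 µM in HBSS/20 mM HEPES pH 7.4, 37 °C, 0.5–4.0 min. Cells washed in ice-cold buffer, lysed in MeOH, quantified by LC-MS/MS and normalized to protein. Ratio is transfected/parental uptake; >2 denotes substrate.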

Cytochrome P450 2C8 = Cytochrome P450 2C8 (Homo sapiens, UniProt P10632); assay: inhibition of CYP2C8 in human liver microsomes; assay type: ADME
Sequence of Cytochrome P450 2C8 (P10632 whole entry): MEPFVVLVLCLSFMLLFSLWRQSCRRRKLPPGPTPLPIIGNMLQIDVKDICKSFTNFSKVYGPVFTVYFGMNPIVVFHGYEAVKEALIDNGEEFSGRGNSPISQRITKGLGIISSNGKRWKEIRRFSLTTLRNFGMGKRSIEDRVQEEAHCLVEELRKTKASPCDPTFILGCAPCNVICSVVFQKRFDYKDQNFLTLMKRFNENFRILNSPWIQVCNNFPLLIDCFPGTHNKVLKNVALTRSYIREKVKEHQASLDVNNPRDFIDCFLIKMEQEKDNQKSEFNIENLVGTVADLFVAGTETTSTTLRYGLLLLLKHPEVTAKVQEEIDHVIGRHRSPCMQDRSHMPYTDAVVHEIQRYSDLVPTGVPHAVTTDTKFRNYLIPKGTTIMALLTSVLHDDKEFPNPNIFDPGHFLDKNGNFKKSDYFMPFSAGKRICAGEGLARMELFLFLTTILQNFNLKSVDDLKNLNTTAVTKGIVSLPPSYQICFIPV

[4] = Inhibition of DNL in po dosed Sprague-Dawley rat assessed as reduction in DNL level in liver pretreated with one hr followed by [14C]-acetate treatment and measured after 1 hr; assay type: functional, organism-based
Procedure, shortened: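 Sprague-Dawley rats given single oral doses of 0.03–300 mg/kg in 0.5% methyl cellulose vehicle, n = 16 per dose. Read-out is incorporation of 14C-acetate into lipids in liver, bone marrow and lung, measured at 2 h post-dose relative to vehicle. Data are mean ± SEM. EC50 is reported with a 95% confidence interval.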

[5] = Genotoxicity in Salmonella typhimurium TA98 by Ames test; assay type: toxicity; details: salmonella enterica subsp. enterica serovar typhimurium
Procedure, shortened: (§2)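 Ames test in Salmonella strains TA98, TA100, TA1535 and TA1537, run with and without aroclor-induced rat liver S9 plus NADPH.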

[6] = target: Broad substrate specificity ATP-binding cassette transporter ABCG2 (Homo sapiens, UniProt Q9UNQ0); assay: Inhibition of human ABCG2 expressed in MDCK2-LE cells in presence of […]; assay type: cell-based, MDCKII-LE
Sequence of Broad substrate specificity ATP-binding cassette transporter ABCG2 (Q9UNQ0 whole entry): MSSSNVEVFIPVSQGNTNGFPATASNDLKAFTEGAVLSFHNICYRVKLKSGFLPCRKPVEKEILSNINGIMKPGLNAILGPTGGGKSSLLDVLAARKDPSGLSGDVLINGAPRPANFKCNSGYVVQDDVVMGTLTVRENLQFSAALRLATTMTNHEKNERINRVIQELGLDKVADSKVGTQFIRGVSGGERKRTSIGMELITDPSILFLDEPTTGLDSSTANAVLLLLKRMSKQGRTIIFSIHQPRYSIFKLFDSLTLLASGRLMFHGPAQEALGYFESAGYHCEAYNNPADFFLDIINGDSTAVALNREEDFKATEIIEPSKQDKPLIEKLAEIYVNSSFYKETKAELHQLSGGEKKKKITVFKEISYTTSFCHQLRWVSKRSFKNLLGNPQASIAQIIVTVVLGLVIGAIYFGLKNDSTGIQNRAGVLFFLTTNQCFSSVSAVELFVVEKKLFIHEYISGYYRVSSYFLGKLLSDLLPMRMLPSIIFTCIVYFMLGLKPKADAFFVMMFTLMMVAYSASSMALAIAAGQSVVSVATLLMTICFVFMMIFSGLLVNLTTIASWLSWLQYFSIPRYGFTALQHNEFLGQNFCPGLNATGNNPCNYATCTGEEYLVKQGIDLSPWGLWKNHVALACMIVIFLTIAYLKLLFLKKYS

[7] = Genotoxicity in Salmonella typhimurium TA1537 by Ames test; assay type: toxicity; details: salmonella enterica subsp. enterica serovar typhimurium; procedure, shortened: as §2
[8] = target: UDP-glucuronosyltransferase 2B7 (Homo sapiens, UniProt P16662); assay: Inhibition of UGT2B7 in human liver microsomes incubated for 60 mins in presence of UDPGA by LC-MS/MS analysis; assay type: ADME
Sequence of UDP-glucuronosyltransferase 2B7 (P16662 whole entry): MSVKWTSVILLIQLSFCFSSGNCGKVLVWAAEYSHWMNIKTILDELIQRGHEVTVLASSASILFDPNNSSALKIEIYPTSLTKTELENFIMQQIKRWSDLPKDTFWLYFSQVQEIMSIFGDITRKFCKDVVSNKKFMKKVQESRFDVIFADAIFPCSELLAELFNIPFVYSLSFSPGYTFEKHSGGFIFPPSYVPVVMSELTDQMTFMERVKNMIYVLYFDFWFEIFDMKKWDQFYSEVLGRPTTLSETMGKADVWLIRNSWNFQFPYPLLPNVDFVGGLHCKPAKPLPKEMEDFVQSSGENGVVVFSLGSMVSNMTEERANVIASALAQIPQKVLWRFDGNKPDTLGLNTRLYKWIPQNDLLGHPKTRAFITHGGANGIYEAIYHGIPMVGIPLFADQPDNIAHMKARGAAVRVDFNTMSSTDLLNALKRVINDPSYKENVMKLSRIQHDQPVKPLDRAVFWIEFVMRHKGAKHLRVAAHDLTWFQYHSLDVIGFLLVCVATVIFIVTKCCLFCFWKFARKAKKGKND

Cytochrome P450 3A4 = Cytochrome P450 3A4 (Homo sapiens, UniProt P08684); assay: inhibition of CYP3A4 in human liver microsomes; assay type: ADME
Sequence of Cytochrome P450 3A4 (P08684 whole entry): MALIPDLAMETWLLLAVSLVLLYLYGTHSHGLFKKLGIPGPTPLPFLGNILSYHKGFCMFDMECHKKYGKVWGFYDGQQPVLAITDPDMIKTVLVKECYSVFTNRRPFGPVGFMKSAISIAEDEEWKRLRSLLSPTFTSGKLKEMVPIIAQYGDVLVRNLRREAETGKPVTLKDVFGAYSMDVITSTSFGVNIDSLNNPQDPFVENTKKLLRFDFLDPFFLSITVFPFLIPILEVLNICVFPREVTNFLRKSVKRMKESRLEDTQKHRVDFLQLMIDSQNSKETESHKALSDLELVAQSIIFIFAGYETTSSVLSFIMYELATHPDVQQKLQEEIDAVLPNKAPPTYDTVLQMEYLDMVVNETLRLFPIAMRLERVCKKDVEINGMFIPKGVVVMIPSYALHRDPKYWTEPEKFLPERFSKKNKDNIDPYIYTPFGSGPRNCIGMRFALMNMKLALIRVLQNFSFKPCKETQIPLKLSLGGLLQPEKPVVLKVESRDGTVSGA

Rattus norvegicus [9] = assay: Effect on triglyceride accumulation in Sprague-Dawley rat high fat dietary model at 3 mg/kg, po assessed as reduction in triglyceride level after 42 days by XPT clinical analyzer; assay type: functional; parameters: scale not given: the % may be the effect or the level left; details: time 42 day; procedure, shortened: as §1
Acetyl-CoA carboxylase 1 = Acetyl-CoA carboxylase 1 (Rattus norvegicus, UniProt P11497); assay: Inhibition of rat ACC1 using acetyl-CoA as substrate incubated for 20 mins in presence of [14C]O3 by liquid scintillation counting method
Procedure, shortened: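 Radioenzymatic assay with purified ACC isozymes, measuring [14C]-bicarbonate incorporation into [14C]-malonyl-CoA. Mode of inhibition taken from substrate concentration-dependence experiments varying ATP or carbonate. IC50 dose-response run at saturating ATP.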

[10] = target: Solute carrier family 22 member 6 (Homo sapiens, UniProt Q4U2R8); assay: Inhibition of human SLC22A6 expressed in HEK293 cells in presence of para-aminohippuric acid/metformin; assay type: cell-based
Sequence of Solute carrier family 22 member 6 (Q4U2R8 whole entry): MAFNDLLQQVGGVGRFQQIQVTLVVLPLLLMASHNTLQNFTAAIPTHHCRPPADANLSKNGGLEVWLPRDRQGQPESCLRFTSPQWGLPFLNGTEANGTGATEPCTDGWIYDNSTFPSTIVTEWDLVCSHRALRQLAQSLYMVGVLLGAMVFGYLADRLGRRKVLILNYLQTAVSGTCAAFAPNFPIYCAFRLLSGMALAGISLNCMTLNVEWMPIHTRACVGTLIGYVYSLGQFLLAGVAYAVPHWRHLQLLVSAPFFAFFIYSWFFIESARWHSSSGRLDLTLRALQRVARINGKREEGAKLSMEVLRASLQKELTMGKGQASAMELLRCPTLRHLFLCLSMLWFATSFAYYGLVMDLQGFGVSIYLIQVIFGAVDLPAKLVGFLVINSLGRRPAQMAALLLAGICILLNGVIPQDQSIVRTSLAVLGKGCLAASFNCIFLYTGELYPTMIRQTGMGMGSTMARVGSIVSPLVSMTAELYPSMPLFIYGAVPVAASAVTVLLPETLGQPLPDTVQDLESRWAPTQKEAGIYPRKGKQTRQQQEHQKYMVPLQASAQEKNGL

- uptake ratio at 1 µM (OATP2B1): 7
- CLH [3]: 2.7 µL/min/mg
- uptake ratio at up to 3 µM (OATP1B1): 3.5
- IC50 (Cytochrome P450 2C8): > 50 µM
- EC50 [4]: 0.0054 µM
- IC50 [6]: 68 µM
- IC50 [8]: > 20 µM
- IC50 (Cytochrome P450 3A4): > 50 µM
- IC50 (Acetyl-CoA carboxylase 1): 0.00753 µM
- IC50 [10]: > 30 µM
Compound: COc1cc(C(=O)N2CCC3(CC2)CC(=O)c2c(cnn2C(C)C)C3)cc(-c2ccc(C(=O)O)cc2)n1 [CLESACOSTAT]
- Activity [1]: Toxic
- Activity (Rattus norvegicus [2]): 30%
- Activity [5]: Non-Toxic
- Activity [7]: Non-Toxic
- Activity (Rattus norvegicus [9]): 30%
